Assay results gathered from unrelated publications.
Lines come from different studies, so protocols differ. Converted amounts (≈) assume the structure as drawn.
Technique: broth dilution

O=C(Nc1ccccc1)c1ccc(COC(Cn2ccnc2)c2ccc(Cl)cc2Cl)cc1 (centres unmarked)
MIC80 (Lodderomyces parapsilosis; microbial growth): 0.125 µg/mL (≈ 0.268 µM)

C/C(=N\c1nc(N)nc(/N=C(\C)c2c(O)c3ccccc3oc2=O)n1)c1c(O)c2ccccc2oc1=O
MIC (Aspergillus niger; microbial growth; 48 h): 31.2 µg/mL (≈ 62.7 µM)

O=C(Nc1ccc(F)cc1)c1ccc(COC(Cn2ccnc2)c2ccc(Cl)cc2Cl)cc1 (centres unmarked)
MIC80 (Lodderomyces parapsilosis; microbial growth): 0.125 µg/mL (≈ 0.258 µM)

C/C(=N\CCNCCNCC/N=C(\C)c1c(O)c2ccccc2oc1=O)c1c(O)c2ccccc2oc1=O
MIC (Aspergillus niger; microbial growth; 48 h): 31.2 µg/mL (≈ 60.3 µM)

O=C1OC[C@H]2OC(O)[C@H](O)[C@@H](O)[C@@H]2OC(=O)c2cc(O)c(O)c(O)c2-c2c(O)c(O)c3oc(=O)c4c(c(O)c(O)c5oc(=O)c2c3c54)-c2c1cc(O)c(O)c2O (mixture of isomers)
MIC (Streptococcus sobrinus; microbial growth; 24 h): 100 µg/mL

C/C(=N\C(=S)/N=C(\C)c1c(O)c2ccccc2oc1=O)c1c(O)c2ccccc2oc1=O
MIC (Aspergillus niger; microbial growth; 48 h): 3.9 µg/mL (≈ 8.7 µM)

O=C(Nc1ccc2cccnc2c1)c1ccc(COC(Cn2ccnc2)c2ccc(Cl)cc2Cl)cc1 (centres unmarked)
MIC80 (Lodderomyces parapsilosis; microbial growth): 2 µg/mL (≈ 3.87 µM)

C/C(=N\C(=N)/N=C(\C)c1c(O)c2ccccc2oc1=O)c1c(O)c2ccccc2oc1=O
MIC (Aspergillus niger; microbial growth; 48 h): 62.5 µg/mL (≈ 145 µM)

C[C@@H]1O[C@@H](OC[C@H]2O[C@@H](Oc3c(-c4ccc(O)c(O)c4)oc4cc(O)cc(O)c4c3=O)[C@H](O)[C@@H](O)[C@@H]2O)[C@H](O)[C@H](O)[C@H]1O
MBC (Streptococcus sobrinus; microbial killing): 400 µg/mL (≈ 655 µM)

O=C(Nc1cccc(F)c1)c1ccc(COC(Cn2ccnc2)c2ccc(Cl)cc2Cl)cc1 (centres unmarked)
MIC80 (Lodderomyces parapsilosis; microbial growth): 0.125 µg/mL (≈ 0.258 µM)

O=c1oc2c(O)c(O)cc3c(=O)oc4c(O)c(O)cc1c4c23
MBC (Streptococcus sobrinus; microbial killing): 200 µg/mL (≈ 662 µM)

COc1cc(C=O)ccc1OC1=C(Cl)C(=O)c2ccccc2C1=O
MIC (Aspergillus niger; microbial growth): 12 µg/mL (≈ 35 µM)

O=C1O[C@H]2[C@@H]3OC(=O)c4cc(O)c(O)c(O)c4-c4c(O)c(O)c5oc(=O)c6c(c(O)c(O)c7oc(=O)c4c5c76)-c4c(cc(O)c(O)c4O)C(=O)OC[C@H]3OC(O)[C@@H]2OC(=O)c2cc(O)c(O)c(O)c2-c2c1cc(O)c(O)c2O (mixture of isomers)
MBC (Streptococcus sobrinus; microbial killing): 200 µg/mL

CC1CCC(C(C)C)C(OC2=C(Cl)C(=O)c3ccccc3C2=O)C1 (centres unmarked)
MIC (Aspergillus niger; microbial growth): 12 µg/mL (≈ 34.6 µM)

C[C@@H]1O[C@@H]1P(=O)(O)O
MIC (Neisseria gonorrhoeae; microbial growth; ATCC49226): 31.2 µg/mL

O=C(Nc1ccc(C(F)(F)F)cc1)c1ccc(COC(Cn2ccnc2)c2ccc(Cl)cc2Cl)cc1 (centres unmarked)
MIC80 (Lodderomyces parapsilosis; microbial growth): 0.06 µg/mL (≈ 0.112 µM)

O=C(O[C@@H]1O[C@@H]2COC(=O)c3cc(O)c(O)c(O)c3-c3c(cc(O)c(O)c3O)C(=O)O[C@H]([C@H]1O)[C@@H]2O)c1cc(O)c(O)c(O)c1
MBC (Streptococcus sobrinus; microbial killing): 400 µg/mL (≈ 630 µM)

C/C(=N\CCNCC/N=C(\C)c1c(O)c2ccccc2oc1=O)c1c(O)c2ccccc2oc1=O
MIC (Aspergillus niger; microbial growth; 48 h): 62.5 µg/mL (≈ 131 µM)

Oc1cc(O)c2c(c1)O[C@H](c1cc(O)c(O)c(O)c1)[C@@H](O)C2
MIC (Streptococcus sobrinus; microbial growth; 24 h): 100 µg/mL (≈ 327 µM)

O=C(Nc1ccc(Br)cc1)c1ccc(COC(Cn2ccnc2)c2ccc(Cl)cc2Cl)cc1 (centres unmarked)
MIC80 (Lodderomyces parapsilosis; microbial growth): 0.125 µg/mL (≈ 0.229 µM)
